Assay results: ChEMBL document CHEMBL1138746, “Indolebutylamines as selective 5-HT(1A) agonists” (J Med Chem, 2004)

Tests used:
[1] = target: T1, Adrenergic receptor alpha-1 (Homo sapiens, UniProt P35348+P25100+P35368); assay: Inhibition of Alpha-1 adrenergic receptor; assay type: protein assay
T1 sequence (P35348 whole entry): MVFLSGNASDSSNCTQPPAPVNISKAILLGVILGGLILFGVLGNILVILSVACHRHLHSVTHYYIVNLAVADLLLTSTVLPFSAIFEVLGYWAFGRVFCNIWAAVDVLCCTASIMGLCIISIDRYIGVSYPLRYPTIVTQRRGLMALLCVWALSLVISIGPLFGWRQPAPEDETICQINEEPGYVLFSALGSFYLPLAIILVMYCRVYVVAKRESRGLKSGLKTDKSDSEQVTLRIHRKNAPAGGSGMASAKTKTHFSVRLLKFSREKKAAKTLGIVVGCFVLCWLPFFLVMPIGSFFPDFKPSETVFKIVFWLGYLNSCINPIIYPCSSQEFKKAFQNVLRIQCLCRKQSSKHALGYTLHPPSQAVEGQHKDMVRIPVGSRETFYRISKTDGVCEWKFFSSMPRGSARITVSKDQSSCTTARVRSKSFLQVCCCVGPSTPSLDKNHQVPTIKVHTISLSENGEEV
T1 sequence (P25100 whole entry): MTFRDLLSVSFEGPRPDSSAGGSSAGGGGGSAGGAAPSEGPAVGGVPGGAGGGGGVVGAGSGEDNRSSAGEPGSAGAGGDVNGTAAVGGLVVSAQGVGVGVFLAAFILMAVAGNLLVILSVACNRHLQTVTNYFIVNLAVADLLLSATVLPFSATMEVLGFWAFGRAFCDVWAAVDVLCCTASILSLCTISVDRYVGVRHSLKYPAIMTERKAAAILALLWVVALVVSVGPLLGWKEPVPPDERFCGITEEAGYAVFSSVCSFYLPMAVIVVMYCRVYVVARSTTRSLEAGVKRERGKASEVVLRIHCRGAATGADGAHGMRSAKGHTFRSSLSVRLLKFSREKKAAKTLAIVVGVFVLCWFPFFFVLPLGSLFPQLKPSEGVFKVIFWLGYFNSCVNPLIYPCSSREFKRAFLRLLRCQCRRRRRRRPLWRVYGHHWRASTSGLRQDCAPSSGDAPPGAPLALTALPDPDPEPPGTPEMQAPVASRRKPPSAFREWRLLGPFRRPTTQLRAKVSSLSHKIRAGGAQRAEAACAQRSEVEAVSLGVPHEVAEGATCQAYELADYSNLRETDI
T1 sequence (P35368 whole entry): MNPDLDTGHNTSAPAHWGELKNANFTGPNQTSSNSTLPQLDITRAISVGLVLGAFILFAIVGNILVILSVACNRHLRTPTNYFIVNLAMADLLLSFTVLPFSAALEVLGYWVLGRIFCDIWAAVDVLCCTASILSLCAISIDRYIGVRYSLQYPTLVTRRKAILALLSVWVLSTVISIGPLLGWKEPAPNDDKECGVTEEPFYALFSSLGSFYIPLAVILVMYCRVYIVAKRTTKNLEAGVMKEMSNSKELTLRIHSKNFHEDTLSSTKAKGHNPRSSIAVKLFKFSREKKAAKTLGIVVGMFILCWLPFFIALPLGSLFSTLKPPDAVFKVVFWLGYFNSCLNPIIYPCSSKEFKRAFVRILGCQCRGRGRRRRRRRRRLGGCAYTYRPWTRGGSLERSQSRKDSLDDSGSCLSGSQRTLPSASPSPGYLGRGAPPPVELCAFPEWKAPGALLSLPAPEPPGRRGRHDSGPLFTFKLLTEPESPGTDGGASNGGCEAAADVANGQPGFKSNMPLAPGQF

D(2) dopamine receptor = D(2) dopamine receptor (Rattus norvegicus, UniProt P61169); assay: Displacement of [3H]spiperone from dopamine D2 receptor of rat striatal membranes; assay type: cell membranes, Membrane
Outline: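 Rat striatal membranes (0.3–1.0 mg protein/mL) were incubated with 0.1 nM [3H]spiperone in Tris-HCl buffer (pH 7.1) containing 120 mmol/L NaCl, 5 mmol/L KCl, 1 mmol/L CaCl2, 1 mmol/L MgCl2 and 0.1% ascorbic acid, at 37 °C for 15 min. Bound ligand was separated by filtration with three ice-cold washes. Nonspecific binding was defined with 1 mmol/L (+)-butaclamol. IC50 (50% inhibition of binding) came from 5–10 concentrations, each in triplicate.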

[2] = Inhibition of hydroxytryptamine 2A receptor

Sequence of D(2) dopamine receptor (P61169 whole entry): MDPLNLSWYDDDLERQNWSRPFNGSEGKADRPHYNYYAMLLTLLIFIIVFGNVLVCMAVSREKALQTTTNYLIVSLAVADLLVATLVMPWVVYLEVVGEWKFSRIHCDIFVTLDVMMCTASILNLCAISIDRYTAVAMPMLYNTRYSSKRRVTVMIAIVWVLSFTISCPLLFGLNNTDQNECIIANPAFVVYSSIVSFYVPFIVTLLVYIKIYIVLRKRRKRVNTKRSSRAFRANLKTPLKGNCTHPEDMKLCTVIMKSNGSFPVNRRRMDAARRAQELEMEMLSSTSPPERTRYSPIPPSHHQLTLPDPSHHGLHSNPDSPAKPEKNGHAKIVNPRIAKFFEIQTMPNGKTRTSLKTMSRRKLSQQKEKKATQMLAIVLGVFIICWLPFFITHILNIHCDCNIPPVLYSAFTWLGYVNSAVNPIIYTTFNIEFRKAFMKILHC

IC50 [1]: 0.5 µM | IC50 (D(2) dopamine receptor): 2.9 µM | IC50 [2]: 2.6 µM
Structure (SMILES): O=C1c2ccccc2S(=O)(=O)N1CCCCN1CCN(c2ncccn2)CC1 [IPSAPIRONE]
